Assay outcomes deposited in PubChem BioAssay by The Scripps Research Institute Molecular Screening Center.
Hits are enriched below; roughly 1.8% of the tested compounds scored in any of these assays.
CHRM4 agonist = CHRM4 agonism in calcium assay. actives 0.14% (n = 360,000). activation, % at 3 µM. CHO-K1 hM4/Gqi5, Fluo-8 calcium fluorescence; vehicle 0%, full acetylcholine response 100%;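 active means activation above the run mean over all test wells plus 3 SD, cut at about 32% in these data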;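 further: peak over basal fluorescence ratio per well then scaled between controls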
CHRM5 antagonist = antagonists of human muscarinic M5 receptor (CHRM5). P08912. CHO-hM5 cells, Fluo-8 calcium fluorescence, ACh EC80. inhibition, % at 3 µM. actives 0.59% (n = 360,000);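 active means inhibition above a per-plate cutoff, the mean of that plate's test compounds plus 3 SD, cut at about 27% in these data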
Target sequence (P08912 whole entry, looked up): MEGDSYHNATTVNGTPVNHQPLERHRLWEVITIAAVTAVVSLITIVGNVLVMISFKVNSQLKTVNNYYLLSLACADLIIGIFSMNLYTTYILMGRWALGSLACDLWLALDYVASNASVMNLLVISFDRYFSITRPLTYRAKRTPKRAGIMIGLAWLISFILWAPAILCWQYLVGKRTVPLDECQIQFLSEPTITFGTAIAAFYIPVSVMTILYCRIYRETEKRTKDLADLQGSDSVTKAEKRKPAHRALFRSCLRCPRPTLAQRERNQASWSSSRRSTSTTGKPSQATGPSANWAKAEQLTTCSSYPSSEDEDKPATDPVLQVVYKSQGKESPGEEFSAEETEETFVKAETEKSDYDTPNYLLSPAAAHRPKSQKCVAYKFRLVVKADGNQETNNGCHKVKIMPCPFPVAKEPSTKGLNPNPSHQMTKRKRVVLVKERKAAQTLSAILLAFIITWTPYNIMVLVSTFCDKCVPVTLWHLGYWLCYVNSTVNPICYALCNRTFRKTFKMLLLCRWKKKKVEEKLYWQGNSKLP
CHRM5 agonist = CHRM5 agonism in calcium assay; P08912; CHO-K1 hM5 cells, Fluo-8 calcium fluorescence; 0% DMSO wells, 100% maximal acetylcholine response; activation, % at 3 µM; actives 0.19% (n = 360,000); AID 624037;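 active means activation above the run's mean over test compounds plus 3 SD, cut at about 23% in these data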;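 further: signal is peak over basal fluorescence ratio across the kinetic read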
M4 PAM = positive allosteric modulators of human muscarinic M4 receptor. actives 0.4% (n = 360,000). CHO-K1 hM4/Gqi5, Fluo-8 calcium fluorescence, ACh EC20; 0% = ACh EC20, 100% = maximal ACh. AID 624126. activation, % at 3 µM;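 active means activation above its plate's cutoff, the mean activation of sample wells plus 3 SD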
M5 PAM = CHRM5 positive allosteric modulation. P08912. CHO-K1 hM5, Fluo-8 calcium, ACh EC20 PAM; 0% = ACh EC20, 100% = ACh EC100. activation, % at 3 µM. actives 0.3% (n = 360,000). AID 624038;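 active means activation above the run cutoff, the mean activation of all test compounds plus 3 SD, cut at about 18% in these data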
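System – CHO-K1 hM5 cells · Compound – 3 µM, single dose · Incubation – compound preincubation 140 s before EC20 acetylcholine addition · Technique – Fluo-8 calcium fluorescence · Measure – Max/basal fluorescence ratio as % of EC20–EC100 ACh window · Benchmarks – low control EC20 acetylcholine (0%), high control EC100 acetylcholine (100%) · Replication – singlicate, one well per test compound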
CHRM4 antagonist = CHRM4 antagonism in calcium assay; inhibition, % at 3 µM; actives 0.73% (n = 360,000); P08173; CHO-hM4 cells, ACh EC80, Fluo-8 calcium fluorescence; AID 624125;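 active means inhibition above its plate's cutoff, the mean inhibition of sample wells plus 3 SD, cut at about 27% in these data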
Numbers stand for hits; - = inactive.

SMILES	CHRM4 agonist	CHRM5 antagonist	CHRM5 agonist	M4 PAM	M5 PAM	CHRM4 antagonist
Nc1[nH]ncc1-c1ccc(Cl)cc1	-	-	-	38	-	-
CCOc1ccccc1-n1c(N)c(C(N)=O)sc1=S	-	-	-	-	22.1	-
COc1ccc(N2CC(C(=O)Nc3nnc(SCC(=O)NCC4CCCO4)s3)CC2=O)cc1 (stereo not drawn)	-	-	-	-	-	-
Cc1ccccc1N1CCN(C2CCCN(C(=O)CCC3(C)CC3)C2)CC1 (stereo not drawn)	-	-	-	-	-	-
CC(=O)N1CCN(C(=O)C2CCN(S(=O)(=O)c3ccccc3C(F)(F)F)CC2)CC1	-	-	-	-	-	-
Cc1ccc(Cl)cc1NC(=O)CCC(=O)Nc1cc(Cl)ccc1C	-	-	-	-	24	-
C(=C\c1ccccc1)/CN1CCN(C(c2cccc3ccccc23)c2nnnn2C2CCCC2)CC1 (stereo not drawn)	-	99	-	-	-	96
COc1ccccc1Cc1c(C2CCCCC2)nc2ccc(Cl)cn12	-	-	-	-	-	-
CCn1c(CNC(=O)COc2ccc(C(C)C)cc2)nnc1SCC(=O)Nc1ccccc1C(C)C	-	28	-	-	-	-
CC(=O)NC(=S)Nc1ccc(NC(=S)NC(=O)/C=C/c2ccco2)cc1	-	-	25	34	-	-
CC1(c2ccc([N+](=O)[O-])cc2)NC(=O)N(CC(=O)c2ccc3c(c2)OCO3)C1=O (stereo not drawn)	33	-	36	-	-	-
O=C(CSc1ccc(-c2ccccn2)nn1)c1ccc(F)cc1	-	31.5	-	-	28.2	-
CNC(=O)c1nnsc1S(=O)c1ccc(Cl)cc1 (stereo not drawn)	-	-	-	-	-	28
CCN(CC)CCCNC(=O)CN1N=C(c2ccc(OC)cc2)CCC1=O	-	-	-	-	-	-
CC(C)NC(=O)Cc1ccc(Br)cc1	-	-	-	-	-	-
O=C(NC(=S)Nc1ccc(F)c([N+](=O)[O-])c1)c1ccccc1F	-	-	-	-	-	-
CC(C)n1ncc2c(C(=O)Nc3cccc(S(=O)(=O)N(C)C)c3)cc(C3CC3)nc21	-	-	-	-	-	-
COc1ccccc1-c1cc(C2CC2)nc(N)c1C#N	-	-	-	-	-	-
Cc1ccnc(Nc2nc(-c3ccccc3)cs2)c1	-	-	-	-	22	-
O=C(NCc1ccc(F)cc1)C1CC(=O)N(CCc2ccccc2)C1 (stereo not drawn)	-	-	-	-	18.6	-
N#CC(=C1C=CC(=NO)C(Cl)=C1)c1ccc(Cl)cc1	-	-	-	-	-	39
N#Cc1ccc(N2CCN(C(=O)c3cccc(F)c3)CC2)c(F)c1	-	-	-	16.3	-	-
CCCCC[C@@H](C)N1C[C@@H](COCc2ccccc2)Oc2cc(N3CC[C@@H](N(C)C)C3)ccc2S1(=O)=O	-	-	-	-	-	-
CCOC(=O)c1c(NC(=O)COC)sc(C)c1C	-	-	-	-	-	-
Cc1cc(C)c(C#N)c(SCc2nnc(-c3ccccc3[N+](=O)[O-])o2)n1	-	47	-	-	-	-
SMILES	CHRM4 agonist	CHRM5 antagonist	CHRM5 agonist	M4 PAM	M5 PAM	CHRM4 antagonist
CN1CCC(OC(c2ccccc2)c2ccc(Cl)cc2)C1 (stereo not drawn)	-	88.7	-	-	-	57.8
Cc1cc(Cl)ccc1OCC(=O)NCc1ccncc1	-	-	-	-	-	-
CN(Cc1ccccc1)C(=O)Cn1nnc(-c2ccccc2)c1COc1ccccc1	-	-	-	-	-	-
CCCNC(=O)Cn1c(=O)/c(=C\c2ccc(-c3ccc([N+](=O)[O-])cc3)o2)s/c1=C\C(=O)C(C)(C)C	-	-	25.3	-	-	-
CCCCCCCCCn1c2c(c(=N)c3c1CCC3)CCC2	-	39.9	-	-	-	50.0
O=C(NC1CC1)C1CCN(C2CCN(C(=O)/C=C/c3ccc(F)cc3)CC2)CC1	-	-	-	-	-	-
COc1ccc(C)cc1S(=O)(=O)N1CCN(C(=O)c2ncoc2-c2ccc(C)cc2)CC1	-	-	-	-	-	-
CCOC(=O)C1CCCN(C(=S)Nc2ccc(S(=O)(=O)N3CCOCC3)cc2)C1 (stereo not drawn)	-	-	41.8	-	-	-
COc1cc(/C=C/C(=O)OCC(=O)c2ccc(OC(F)F)cc2)ccc1O	-	-	27	-	-	-
COc1ccc(S(=O)(=O)N2CCOCC2)cc1NC(=O)COC(=O)C1CC1C (stereo not drawn)	-	-	-	-	-	-
COc1ccccc1CCNC(=O)CCn1c(=O)oc2ccccc21	-	-	-	-	-	-
O=C(CSc1nc(C(F)(F)F)cc(=O)[nH]1)N1CCC(Cc2ccccc2)CC1	-	-	-	-	-	-
COc1ccc(C2C(C(=O)O)CCC(=O)N2c2ccc(OC)cc2)cc1 (stereo not drawn)	-	-	-	-	-	-
COC(=O)c1cccc(CN2C(=O)C(C)Sc3cc(Cl)ccc32)c1 (stereo not drawn)	-	-	-	-	-	-
CC(=O)Nc1ccc2ccccc2c1	-	-	-	-	-	-
CN(C)C/C=C/C(O)(c1ccccc1)c1ccccc1	-	45.1	-	-	-	55.0
CCCC(O)(CCN1CCOCC1)c1ccc(Cl)cc1 (stereo not drawn)	-	-	-	-	-	-
O=C(COc1ccc(C(=O)c2ccccc2)cc1)Nc1cccnc1	-	31.0	-	-	-	-
Cc1cc(C)c2c(N)c(C(=O)NC3CC3)sc2n1	56	-	-	34	-	67
CC1CC(C)CN(CCCNC(=O)CCC(=O)N2CC(C)Oc3ccccc32)C1 (stereo not drawn)	-	-	-	-	-	-
O=C(COC(=O)c1ccccc1C(=O)OCC(=O)NCCc1c[nH]c2ccccc12)NCCc1c[nH]c2ccccc12	-	32	-	-	-	43
CNC[C@@H]1Oc2cc(Br)ccc2S(=O)(=O)N([C@@H](C)CO)C[C@@H]1C	-	-	-	-	-	48
CC1CCc2c(nc3ncnn3c2NCCc2ccccc2F)C1 (stereo not drawn)	-	-	-	-	-	-
Cc1ccc(NC(=O)Cc2nn(C)c(=O)c3ccccc23)cc1F	-	-	-	-	-	32.8
CCC1(c2ccc(F)cc2)NC(=O)N(CC(=O)N2c3ccccc3NC(=O)CC2C)C1=O (stereo not drawn)	-	-	-	-	-	-
CCC1Sc2ccc(S(=O)(=O)Nc3ccc(OC)c(OC)c3)cc2NC1=O (stereo not drawn)	-	31.2	-	-	-	-
